According to PMC5694347 (Clinical cancer research : an official journal of the …, 2015):

Key:
Assay type in all cases: in vivo, human
[1] = system: relapsed and/or refractory lymphoma or MM; assay: Antitumor activity: disease response
NRF-2 = assay: Skin punch biopsy immunohistochemistry, NRF-2; settings: 19 patients, schedule A 25–147 mg/m^2, after second dose of cycle 1
Procedure, shortened: (§1)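 IV infusion over 1 h. 2 mm skin punch biopsies were taken at screening and 3–6 h after the cycle 1 dose on day 2 (schedule A) or day 4 (schedule B). On 5 µm sections, CC1 antigen retrieval ran 20 min. Primary antibody was applied 1 h at room temperature, then alkaline phosphatase secondary 32 min, developed with NBT/BCIP. Slides were counterstained and imaged at 20x. Signal was percent stained area of the basal epithelial region.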

[2] = system: pevonedistat–NEDD8 adduct; assay: Bone marrow aspirate immunohistochemistry for pevonedistat–NEDD8 adduct; settings: one patient treated at 25 mg/m^2, pre-dose and post-dose sample
Procedure, shortened: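 Patients with marrow involvement received IV pevonedistat over 1 h. Marrow aspirates were taken at screening and 2–6 h after the cycle 1 dose on day 2 (schedule A) or day 4 (schedule B). Aspirates were clotted, formalin-fixed and paraffin-embedded. Adduct-specific antibody was applied 1 h at 37°C, then biotinylated goat anti-rabbit secondary 32 min at room temperature, with DAB detection. Slides were counterstained and whole-slide imaged at 20x.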

CDT-1 = assay: Skin punch biopsy immunohistochemistry, CDT-1; settings: 3–6 hours after second dose of cycle 1
Procedure, shortened: as §1

Structure (SMILES): NS(=O)(=O)OC[C@@H]1C[C@@H](n2ccc3c(N[C@H]4CCc5ccccc54)ncnc32)C[C@@H]1O [pevonedistat]
- Duration of SD ([1]; 5 MM patients who received ≥5 cycles): 3.22–6.01 months
- Duration of SD ([1]; 7 lymphoma patients who received ≥5 cycles): 3.25–9.53 months
- Best response in MM patients ([1]; MM patients): best responses of only SD
- NRF-2 expression in skin, median increase vs baseline (NRF-2): 39.4 fold
- NRF-2 expression in skin, range of increase vs baseline (NRF-2): 0–1483 fold
- Pevonedistat–NEDD8 adduct in bone marrow aspirate [2]: not detected
- CDT-1 expression level in skin biopsies vs baseline (CDT-1): increases
